Assay results of several laboratories.
Each line is one published result; the experiments were not run side by side.
Cell line: Vero
Observed: cell growth or viability

Compound | method | time | IC50 [µM]
COc1cc(NC(=O)C2=C(C)NC(C)=C(C(=O)Nc3cc(OC)c(Cl)cc3OC)C2c2ccccc2)c(OC)cc1Cl | MTT |  | 42.2
COC(=O)c1ccc(NC(=O)Cn2c(=O)c3cc(I)ccc3n(Cc3ccccc3)c2=O)cc1 |  |  | 50.2
COc1cc(NC(=O)C2=C(C)NC(C)=C(C(=O)Nc3cc(OC)c(Cl)cc3OC)C2c2ccc(Cl)cc2)c(OC)cc1Cl | MTT |  | 27.4
CN(C)C/C=C/C(=O)Nc1cc2c(Nc3ccc(F)c(Cl)c3)ncnc2cc1O[C@H]1CCOC1 | MTT | 72 h | 110
COc1cc(NC(=O)C2=C(C)NC(C)=C(C(=O)Nc3cc(OC)c(Cl)cc3OC)C2c2cccc(Cl)c2)c(OC)cc1Cl | MTT |  | 28.4
Cc1ncc(CN2CCc3ccccc3C2)c2cc(C(=O)c3ccc4c(c3)OCCO4)oc12 | MTT | 72 h | 181
CS(=O)(=O)CCNCc1ccc(-c2ccc3ncnc(Nc4ccc(OCc5cccc(F)c5)c(Cl)c4)c3c2)o1 | MTT |  | 17.5
Cc1ccc2c(-c3cc4c(CNCc5cccnc5)cnc(C)c4o3)cc(=O)oc2c1C | MTT | 72 h | 98.5
S=c1nc(-c2ccc(Nc3nnc(-c4ccc(Cl)cc4)c4ccccc34)cc2)cc(-c2ccc(Cl)cc2)[nH]1 |  |  | 3.15
O=C(CN1C(=O)SC(=Cc2ccc(Cl)cc2Cl)C1=O)Nc1ccc(C(=O)NNC(=O)c2ccccc2)cc1 | MTS |  | 3.97
Clc1ccc(-c2nnc(Nc3ccc(C4=NNC(c5ccccc5)C4)cc3)c3ccccc23)cc1 (stereo not drawn) |  |  | 4.75
C=CCn1c(=O)n(CC(=O)Nc2ccc(-n3nc(C)cc3C)cc2)c(=O)c2cc(I)ccc21 |  |  | 43.4
Oc1ccccc1C1CC(c2ccc(Nc3nnc(-c4ccc(Cl)cc4)c4ccccc34)cc2)=NN1 (stereo not drawn) |  |  | 4.11
COc1cc(NC(=O)C2=C(C)NC(C)=C(C(=O)Nc3cc(OC)c(Cl)cc3OC)C2c2ccco2)c(OC)cc1Cl | MTT |  | 69.8
O=c1nc(-c2ccc(Nc3nnc(-c4ccc(Cl)cc4)c4ccccc34)cc2)cc(-c2ccccc2)[nH]1 |  |  | 4
NNC(=O)c1ccc(NC(=O)Cn2c(=O)c3cc(I)ccc3n(Cc3ccccc3)c2=O)cc1 |  |  | 52.1
O=c1nc(-c2ccc(Nc3nnc(-c4ccc(Cl)cc4)c4ccccc34)cc2)cc(-c2ccc(Cl)cc2)[nH]1 |  |  | 3
O=C(Cn1c(=O)c2cc(I)ccc2n(Cc2ccccc2)c1=O)Nc1ccc(-c2nnc(S)o2)cc1 |  |  | 43.8
